# EP2 mod – modulators of human EP2 prostaglandin E2 receptor | EP2-expressing cells, cAMP HTRF FRET, PGE2 co-stimulation | AID 940 | 260,000 tested, 0.83% active | induction, % at 25 µM;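 active means compounds whose cAMP rise, as percent of the full-agonist control response, exceeds 60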;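 further: rat C6 glioma line stably carrying human EP2 under a CMV promoter; the protocol text gives 20 µM as final concentration; 100% = response of wells given 1 µM PGE2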
# Target sequence (P43116 whole entry, looked up): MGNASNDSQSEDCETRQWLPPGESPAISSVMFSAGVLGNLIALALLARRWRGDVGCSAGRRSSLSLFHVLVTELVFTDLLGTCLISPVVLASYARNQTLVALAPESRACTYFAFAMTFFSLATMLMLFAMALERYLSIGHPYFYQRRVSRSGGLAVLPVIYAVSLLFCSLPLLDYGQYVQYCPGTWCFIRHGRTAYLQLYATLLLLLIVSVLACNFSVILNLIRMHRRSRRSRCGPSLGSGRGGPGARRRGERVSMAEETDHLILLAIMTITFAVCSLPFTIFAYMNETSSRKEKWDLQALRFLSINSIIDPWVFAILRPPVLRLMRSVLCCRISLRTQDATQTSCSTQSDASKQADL
# Hsp70 act – Hsp70 transcriptional activation, primary screen; HeLa Hsp70 promoter luciferase reporter, luminescence; scaled: vehicle 0, proteasome-inhibitor control 100%; activation, % at 10 µM; 200,000 tested, 0.04% active;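 active means activation above the mean across all tested compounds plus 3 SD, cutoff set per campaign, cut at about 5.5% in these data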;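 further: 100% = MG132 at 30 µM as the positive control and 0% = DMSO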
# Dynein transport – dynein cargo transport inhibition | 220,000 tested, 0.47% active | 3617.4 mouse cells, GR-EGFP nuclear translocation imaging; test concentration mostly 20 µM; stimulated with dexamethasone, 1 µM; stronger effect = lower value | z-score, hits read low;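 active means plate z-score of nuclear minus cytoplasmic receptor signal below a set negative limit, without overly bright fluorescence or cell loss, cut at about -3.5 in these data, passing the limit was not always enough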;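 further: z-score of nuclear minus cytoplasmic ring GR-EGFP intensity difference per well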
#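 Also added: dexamethasone, 1.0 µM final. Medium: tet-free, stripped-serum medium. Detection: fixed, Hoechst-stained cells imaged at 10x for EGFP. Read-out: nuclear-to-cytoplasmic GR-EGFP distribution per well. Times: induction 48 h, compound 1 h, agonist 30 min.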
# PGE2 EP2 inh – EP2 receptor (human) inhibition | P43116 | C6 glioma cells expressing human EP2, cAMP TR-FRET; cells stimulated with saturating PGE2 | inhibition, % at 25 µM | AID 1422 | 260,000 tested, 0.52% active;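 active means percent inhibition above 40 after rounding to a whole number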;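 further: rat C6 glioma host cells with rolipram phosphodiesterase inhibitor present; the protocol text gives 20 µM as final concentration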
# EP2 cAMP induct – human EP2 receptor cAMP induction, negative in counter-screens | shares compounds with EP2 mod | C6 glioma EP2 cells, cAMP HTRF induction; plus low (about EC15) PGE2 agonist | calls only at 20 µM (by protocol) | 1,300 tested, 47% active | AID 1080;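 active means cAMP induction above 50% in the main assay while under 30% in all four parallel counter assays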;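 further: rat C6 glioma cells stably expressing human EP2 receptor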
# Hsp70 act dose – dose response of Hsp70 transcriptional activators; shares compounds with Hsp70 act; HeLa hsp70.1pr-luc reporter, luciferase luminescence; calls only at 99 µM; 70 tested, 10% active; AID 1252;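 active means over 50% activation at some tested dose; inactive means under 50% activation at every tested dose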
# Dynein inh conf – dynein cargo transport inhibition, confirmation; calls only at 20 µM; 1,000 tested, 69% active; 3617.4 GR-EGFP nuclear translocation imaging, dexamethasone-induced; shares compounds with Dynein transport; AID 463116;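 active means inhibition of receptor movement into the nucleus at or above a set limit in both runs, with normal cell brightness and cell count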;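 further: dexamethasone at 1 µM final in well for 30 min; nuclear minus cytoplasmic GR-EGFP mean intensity difference in channel 2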
# An asterisk follows results filed as active; i = inactive; . = not tested or not shown; + = active, no number. A selection: hits, their analogues and other compounds. The true share with any hit is near 1.7%.
SMILES,EP2 mod,Hsp70 act,Dynein transport,PGE2 EP2 inh,EP2 cAMP induct,others
COc1ccc(S(=O)(=O)N(CCc2ccccc2)Cc2nc3ccccc3c(=O)[nH]2)cc1,19.0,.,.,3.9,.,
COc1ccc2c(c1)Cc1sc(NC(=O)c3ccc(OC)c(OC)c3)nc1-2,-24.5,.,.,10.2,.,
CCSc1nc2ccccc2n1Cc1ccccc1F,72.1*,-0.1,1.01,10.2,+,
COc1cc2[nH]c(=O)c(C(=O)NCCN3CCCC3)c(O)c2cc1OC,-16.5,.,.,5.1,.,
Cc1nnc(Sc2nc3ccccc3o2)c2ccccc12,5.2,0.1,-1.59,14.8,.,
N#Cc1c(SCC(N)=O)nc(-c2ccccc2)c2c1CCCC2,24.5,0.0,-0.875,25.4,.,
Cc1ccc(C(C(=O)NC2CCCC2)N(Cc2cccnc2)C(=O)Cc2cccs2)o1 (configuration not stated),3.7,.,.,8.4,.,
CCOC(=O)c1c2ccc(OCC(=O)N/N=C/c3ccc(Cl)cc3)cc2n2ccccc12,-9.0,0.4,-3.85,.,.,Dynein inh conf=i
Nc1cccc(OCc2nc(N)nc(N)c2-c2ccc(Cl)cc2)c1,55.9,.,.,7.8,i,
Cc1ccc(-n2c(Cl)c(Cl)nc(Cl)c2=O)cc1,-50.2,6.4*,-4.1*,36.3,.,Hsp70 act dose=i
COc1ccc(N=Nc2[nH]c3ccc(C)cc3c2O)cc1,8.6,5.6*,-0.695,7.0,.,Hsp70 act dose=i
O=C(OCn1ncc(Br)c(Br)c1=O)c1ccccc1Cl,21.2,16.9*,-1.37,27.7,.,Hsp70 act dose=+
Cc1cccc(C)c1NC(=O)CSc1nnc(Cn2cnc3ccccc32)n1C,-19.7,.,.,9.2,.,
Cc1noc(C)c1C(=O)NC1(c2ccc(F)cc2)CCCC1,4.9,.,.,.,.,
Cc1nc(NC(C)c2ccccc2)c2c3c(sc2n1)CCC3 (configuration not stated),70.9*,0.2,0.608,7.4,i,
Cc1ccc(NC(=O)c2cc(-c3ccc(C)o3)nc3ccccc23)cc1,32.6,-0.5,-0.87,23.0,.,
O=c1c2c(n3nnnc3n1-c1ccccc1)-c1ccccc1CC21CCCC1,73.1*,-0.2,0.304,20.4,+,
O=[N+]([O-])c1ccc(N/N=C/c2ccc[nH]2)cc1,-62.8,-0.2,-10.6,14.8,.,Dynein inh conf=+
CC(=O)Oc1ccc(N2C(=O)C3C4C=CC(CO)(O4)C3C2=O)cc1 (configuration not stated),-0.6,-0.1,0.0327,17.1,.,
O=c1oc2c3c4c(cc2c(C(F)(F)F)c1CCN1CCOCC1)CCCN4CCC3,72.6*,-0.3,-5.66*,9.2,i,Dynein inh conf=+
COc1ccc(/C=C/C(=O)c2cc(F)ccc2OC(=O)c2ccccc2OC)cc1OC,-16.9,9.9*,-3.89*,9.8,.,Hsp70 act dose=i;Dynein inh conf=+
COCCNC(=S)N(CCCO)Cc1cc2cc(OC)ccc2[nH]c1=O,-9.4,.,.,15.4,.,
COC(=O)c1[nH]c2ccccc2c1NS(=O)(=O)c1ccc(F)c(C)c1,77.1*,-0.2,-1.26,4.3,+,
CCOc1ccc(C(=O)O)o1,2.9,.,.,7.8,.,
Cc1cccc(C)c1NC(=O)CSc1nnc2c(n1)[nH]c1ccccc12,-39.7,.,.,7.4,.,
SMILES,EP2 mod,Hsp70 act,Dynein transport,PGE2 EP2 inh,EP2 cAMP induct,others
O=C1CCCC(O)=C1C(C#Cc1ccccc1)C1=C(O)CCCC1=O,-39.4,-0.2,-5.55*,42.9*,.,Dynein inh conf=+
Cc1cccc(OCc2n[nH]c(=S)n2Cc2ccccc2)c1,51.4,-0.2,-0.562,2.0,i,
COc1ccc(C(=O)Nc2cc(C(C)=O)c(C)oc2=O)cc1,15.2,0.2,0.288,-0.2,.,
CCCCS(=O)(=O)/C=C\C=C/S(=O)(=O)CCCC,-35.3,55.7*,-3.77,.,.,Hsp70 act dose=i;Dynein inh conf=+
Cc1cc(C(=O)CCl)c(C)n1-c1ccon1,-26.1,0.0,-5.55*,0.6,.,Dynein inh conf=+
CCCC(c1nnnn1CC1CCCO1)N(Cc1cc2ccc(C)cc2[nH]c1=O)C1CCCC1 (configuration not stated),20.9,.,.,11.1,.,
CCn1nnc(-c2ccccc2NC(=O)c2cc(OC)cc(OC)c2)n1,73.9*,0.5,-0.69,3.1,+,
CCN(CC)S(=O)(=O)c1cc(C)c(C)cc1Br,18.0,-0.5,-0.197,19.9,.,
CC/C(=C\C1CCCCC1)C(NP(=O)(c1ccccc1)c1ccccc1)c1ccccc1 (configuration not stated),70.5*,-0.3,0.383,5.2,+,
COc1ccc(OC)c(CC(=O)N2CCn3c(nnc3C3CC3)C2)c1,-8.7,.,.,.,.,
CCCc1cc(-c2nc(N)ncc2-c2ccc3c(c2)OCCCO3)c(O)cc1OC,87.8*,-0.1,-0.323,9.0,+,
CC1CC(C)CN(CC(=O)NC(c2ccccc2)c2ccccc2)C1 (configuration not stated),72.0*,0.1,-0.106,8.7,i,
O=C(N/N=C/c1ccc[nH]1)c1ccccc1[N+](=O)[O-],1.9,-0.4,1.54,7.4,.,
O=C(Nc1ccccc1Cl)C1C2CCC3C(CCC21)C3(Cl)Cl (configuration not stated),21.5,-0.2,0.00806,8.2,.,
Cc1cc(C)c2[nH]c(=O)c(C(c3nnnn3Cc3ccccc3)N3CCCC4(CCCCC4)C3)cc2c1 (configuration not stated),-3.9,.,.,9.2,.,
COc1ccc2[nH]c(=O)c(CN(Cc3ccco3)C(=S)NC(C)c3ccccc3)cc2c1 (configuration not stated),-11.7,.,.,17.3,.,
CCOC(=O)C(Cc1ccccc1)(NC(C)=O)C(=O)OCC,84.8*,0.0,-0.943,7.6,i,
CN(Cc1cc(Br)cc(Br)c1O)Cc1c(O)ccc2ccccc12,62.2*,.,.,35.1,i,
O=C(NNC(=O)c1cccs1)C(=O)NC1CCCCC1,0.9,.,.,8.6,.,
N#CC1(C#N)C(c2ccccc2)OC23CCCCCC2C1(C#N)C(=N)O3 (configuration not stated),1.1,-0.2,-0.36,4.2,.,
CNC(=O)NC(=O)CSc1nc(-c2cccs2)c(C#N)c(=O)[nH]1,79.3*,-0.3,-0.396,16.0,i,
CCCCNC(=O)C1CCN(Cc2ccc(OCc3ccccc3)cc2)CC1,-5.0,-0.1,-0.0675,11.2,.,
COc1ccc2[nH]c(C)cc(=O)c2c1,25.3,-0.4,-0.191,8.1,.,
C#CC(=O)N(c1cccc(OC)c1)C(C(=O)NC1CCCC1)c1cccs1 (configuration not stated),-59.5,0.0,-5.3*,11.7,.,Dynein inh conf=+
Cc1c(C(=O)Nc2cccc3cccnc23)oc2ccccc12,65.0*,-0.5,-0.199,7.8,+,
CC(C)(Oc1ccc(Cl)cc1)C(=O)N(Cc1ccccc1)c1ccccn1,68.5*,0.1,0.0019,6.7,+,
CCn1ncc(C(=O)N2CCC3(CC2)Nc2ccccc2-n2cccc23)c1C,-59.9,.,.,4.4,.,
Cc1cc(C)nc(SCc2nnc(SCC(=O)Nc3cc(C(F)(F)F)ccc3Cl)o2)n1,-1.1,5.7*,0.763,6.1,.,Hsp70 act dose=i
CCOC(=O)C1CCN(c2ccc([N+](=O)[O-])cc2)CC1,-9.2,5.7*,0.126,3.7,.,Hsp70 act dose=i

# Screens deposited in PubChem by several laboratories.
